Source: PubChem BioAssay
Calb FLC: affects C. albicans growth with fluconazole | growth inhibition, % (test concentration not listed) | C. albicans CaCi-2 (fluconazole-resistant clinical isolate) + fluconazole, Alamar Blue growth, 48 h | 0.57% of 300,000 active;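 active = growth inhibition above about 58% in most replicates, limit read from the data, passing the limit was not always enough; inconclusive = exactly half the replicates above a set limit; inactive = most replicates below a set limit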;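 also: all wells also contain fluconazole at 8 µg/ml as a sub-toxic cotreatment; 0% = median of DMSO wells and 100% = median of geldanamycin control wells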
Beta cell apopt: blocks beta cell apoptosis; protection from apoptosis, % (test concentration not listed); 0.8% of 300,000 active; INS-1E cytokine-induced death, ATP luminescence, 48 h; percent of positive-control rescue, neutral wells zero;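 active = Every replicate reaches about 75%, or at least half do and their mean reaches it too, limit read from the data; inconclusive = At least half of replicates reach the limit but their mean does not; inactive = Under half of replicates reach the limit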;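 also: 0% = cytokine-treated negative control wells and 100% = positive control rescue; higher means more ATP so stronger rescue from cytokine killing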
T cruzi inh: blocks replication of Trypanosoma cruzi | T. cruzi beta-gal in NIH3T3, luminescence, 90 h | inhibition, % (concentration not given with the values) | 1.4% of 300,000 active;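 active = mean inhibition across valid replicates above about 55%, limit read from the data; inconclusive = mean below that limit but half or more replicates reach it; inactive = mean below it, under half of replicates reach it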;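 also: signal also drops with host cell toxicity which is not excluded here; 0% = plate median of DMSO wells and 100% = zero luminescence signal; higher percent means less beta-gal luminescence so fewer parasites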
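Assay system: NIH/3T3 host cells with β-galactosidase reporter T. cruzi; input: 5,000 host fibroblasts per well; compound: single 50 nL compound addition per well in DMSO; timing: ≥90 h infection period, 3 h prior cell attachment; measured by: GalScreen β-gal luminescence, detergent lysis, 60 min; evaluation: percent inhibition of parasite-derived β-gal signal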
CSC inhib: cancer stem cell inhibition; AID 2717; 1.1% of 300,000 active; inhibition, % at 7.5 µM; cancer stem cell-like cells viability, luminescence; in the data active = inhibition above about 75%; inconclusive = no clear call, values can overlap the other calls; tested in HMLE shEcad cells
Mdm2 MdmX PPI: human Mdm2/MdmX binding inhibition; O15151+Q00987; SaOS-2 split-luciferase Mdm2/MdmX complementation, luminescence; inhibition, % at 8 µM; 3% of 330,000 active; AID 485346;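 active = inhibition of at least 50% at 8 µM in the primary screen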
Target sequence (O15151 whole entry, looked up): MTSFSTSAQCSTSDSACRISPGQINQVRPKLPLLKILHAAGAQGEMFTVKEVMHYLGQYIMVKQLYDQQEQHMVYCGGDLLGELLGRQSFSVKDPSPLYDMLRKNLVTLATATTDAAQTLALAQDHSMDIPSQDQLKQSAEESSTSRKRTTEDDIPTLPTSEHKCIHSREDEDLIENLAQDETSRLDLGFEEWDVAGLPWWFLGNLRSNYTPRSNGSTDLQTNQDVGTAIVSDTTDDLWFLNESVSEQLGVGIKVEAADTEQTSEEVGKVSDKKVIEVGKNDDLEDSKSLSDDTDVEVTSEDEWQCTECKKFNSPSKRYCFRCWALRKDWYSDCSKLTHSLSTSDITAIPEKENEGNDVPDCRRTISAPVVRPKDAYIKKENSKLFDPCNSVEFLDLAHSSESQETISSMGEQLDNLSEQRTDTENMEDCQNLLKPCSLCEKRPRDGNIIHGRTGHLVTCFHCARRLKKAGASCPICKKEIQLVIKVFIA
Target sequence (Q00987 whole entry, looked up): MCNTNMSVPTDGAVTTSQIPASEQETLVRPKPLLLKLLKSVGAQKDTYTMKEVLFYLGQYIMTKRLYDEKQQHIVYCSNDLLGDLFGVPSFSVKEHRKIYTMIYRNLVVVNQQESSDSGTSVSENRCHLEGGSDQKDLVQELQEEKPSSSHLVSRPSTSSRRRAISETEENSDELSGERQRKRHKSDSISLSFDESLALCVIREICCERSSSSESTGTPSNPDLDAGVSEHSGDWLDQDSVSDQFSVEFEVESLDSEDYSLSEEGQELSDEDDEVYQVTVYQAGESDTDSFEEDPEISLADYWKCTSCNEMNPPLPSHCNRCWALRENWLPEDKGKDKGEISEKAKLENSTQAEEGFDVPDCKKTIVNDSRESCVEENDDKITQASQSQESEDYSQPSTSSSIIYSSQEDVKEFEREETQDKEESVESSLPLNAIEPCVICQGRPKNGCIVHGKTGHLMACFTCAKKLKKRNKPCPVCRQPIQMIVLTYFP
SKKanGAS inh: blocks kanamycin growth of S. pyogenes SKKanGAS strain; BacTiter-Glo, 6 h; inhibition, % at 7.5 µM; 1.3% of 300,000 active; AID 1662;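 active = mean replicate score, as percent of positive control median, at least 50; inconclusive = mean below 50 but one replicate at or above 50; inactive = mean and every replicate below 50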;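 also: strain carries kanamycin resistance gene driven by streptokinase promoter and grows in 40 µg/ml kanamycin; loss of luminescence reflects streptokinase promoter inhibition or plain growth inhibition; 0% = median of DMSO wells and 100% = positive control at its reference dose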
Mdm2 MdmX conf: confirmation of human Mdm2/MdmX interaction inhibitors; AID 489028; inhibition, % at 8 µM; 55% of 10,000 active; Mdm2-MdmX binding, luminescent assay; shares compounds with Mdm2 MdmX PPI; in the data active = inhibition above about 40%
Full FLuc ctr: full-length luciferase inhibition in Mdm2/MdmX counter-screen | shares compounds with Mdm2 MdmX PPI | SaOS-2 full-length luciferase counterscreen, luminescence | inhibition, % at 8 µM | 77% of 6,200 active | AID 504607;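 active = mean inhibition at 8 µM reaching about 37%, which flags the compound as non-specific, limit read from the data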;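 also: p53-null SaOS-2 cells with luciferase driven by a doxycycline-inducible promoter; compound on cells about two nights before reading with doxycycline added after day one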
An asterisk follows results filed as active; u = inconclusive; x = not tested or not shown. The list is not random: actives were taken first. Their share in the collection is about 5.7%.

SMILES	Calb FLC	Beta cell apopt	T cruzi inh	CSC inhib	Mdm2 MdmX PPI	SKKanGAS inh	Mdm2 MdmX conf	Full FLuc ctr
CNC(=O)c1ccc(-c2cc3onc(-c4ccccc4)c3c(=O)n2C)cc1	x	3.1	x	x	-108.6	x	x	x
CC(C)c1ccc(C2c3[nH]c4ccccc4c3C[C@H]3C(=O)N(c4ccccc4C(=O)N4CCC(C(=O)O)CC4)C(=O)N23)cc1 (stereo not given in full)	4.6	-4.5	6.9	-3.3	20.1	28.4	x	x
Cc1nc2c(c(C)nn2-c2ccccc2)c(C)c1CCC(=O)Nc1ccc(CN2CCCC2)cc1	3.7	24.0	37.7	18.9	63.8*	3.8	35.0	53.0*
Cc1onc(-c2c(Cl)cccc2Cl)c1C(=O)N/N=C(\N)COc1ccc(Cl)cc1	93.2*	91.4*	40.6	101.4*	71.9*	10.9	81.5*	39.5*
C/C(=N\Nc1nc(C)cc(-c2ccccc2)n1)c1ccc(C)o1	6.0	19.8	-3.9	0.3	7.8	2.5	x	x
CCN(CC)Cc1ccc(NC(=O)c2sc3cc(Cl)ccc3c2Cl)cc1	102.6*	0.9	35.7	100.5*	55.1*	3.6	21.1	x
O=C(c1cccc(S(=O)(=O)N2CCc3ccccc32)c1)N1CCc2ccccc2C1	x	3.7	x	x	34.3	x	x	x
NCC(=O)Nc1ccc(Cl)cc1C(=O)c1ccc[nH]1	0.6	x	2.6	x	63.5*	-5.5	66.3*	40.4*
COc1ccccc1C/C(N)=N/OC(=O)c1cccs1	-19.2	x	4.0	x	50.5*	4.1	10.8	x
Cn1c(=O)c([N+](=O)[O-])c(N2CCN(Cc3ccc4c(c3)OCO4)CC2)c2ccccc21	17.6	-1.1	32.3	7.9	19.4	-1.9	x	x
c1ccc(-[n+]2nc(Nc3cccc4ccccc34)sc2-c2c3ccccc3cc3ccccc23)cc1	x	116.7*	x	6.0	64.8*	x	80.2*	23.6
CC1CCN(S(=O)(=O)c2ccc(C(=O)N3CCOCC3)cc2)CC1	-6.8	x	-4.0	-5.7	-20.4	24.4	x	x
O=C1c2ccccc2NC(c2ccc(Br)s2)N1O (stereo not given)	1.7	11.2	-9.9	9.7	53.8*	u	62.0*	43.9*
O=C(N/N=C/c1ccc(O)cc1O)c1ccncc1	-4.5	64.3	-1.1	70.7	31.3	-1.8	x	x
Cc1ccc(N2C(=O)SC(Cc3ccccc3)C2=O)cc1 (stereo not given)	8.0	-2.5	1.2	2.7	11.0	5.8	x	x
COc1cc(OC)c2c(-c3cccc(-c4ccc(NC(C)=O)cc4)c3)cc(=O)oc2c1	x	x	x	x	60.2*	x	63.2*	79.4*
CN(C)S(=O)(=O)c1ccc(Cl)c(C(=O)Nc2ccc(S(=O)(=O)N3CCOCC3)cc2)c1	-3.7	-2.5	-3.9	-3.8	-6.0	-1.9	x	x
Cc1cccc(NC(=O)c2cc3c(=O)n4ccccc4nc3s2)c1	14.3	5.2	-19.3	-2.0	6.8	-1.7	x	x
Cc1nn(C)cc1C(C(=O)NC1CCCCC1)N(Cc1ccc(F)cc1)C(=O)c1cnccn1 (stereo not given)	6.7	-1.2	-4.3	-4.4	5.4	-0.4	x	x
Cc1nc(SCC(=O)Nc2cccc(Cl)c2)n[nH]1	2.3	-4.5	4.2	x	-6.2	-13.5	x	x
Nc1ncc([N+](=O)[O-])c(N2CCCCCC2)n1	-9.6	-25.7	4.9	-4.8	75.0*	1.0	73.3*	48.7*
C=CCC[C@@H](Cc1ccc(F)cc1)C(=O)OCCNC(=O)[C@H](CC=C)CC(=O)NCCO	x	-1.7	x	-17.4	0.0	x	x	x
CCOC(=O)c1cc(-c2ccccc2)sc1NC(=O)COC(=O)c1cccc(S(N)(=O)=O)c1	-1.7	35.1	4.7	14.6	74.1*	5.8	25.6	x
CCOCCCNC(=O)C(NC(=O)c1ccc(NC(C)=O)cc1)c1ccc(OC)cc1 (stereo not given)	-9.4	-3.6	-2.2	-9.4	-20.7	-0.5	x	x
CN1CCN(C(=O)c2ccc3c(c2)NC(=O)/C(=C/c2ccccc2)S3)CC1	-3.4	2.8	6.5	23.2	-5.1	0.4	x	x
